In ChEMBL document CHEMBL6177979, “Exploring the Phototherapeutic Applications of Mitochondria-Targeted COUPY Photocages of Antitumor Drugs” (J Med Chem, 2025):
Each block holds one molecule with its values, some of them ahead of it. Calls of active or inactive are those of the source. No cut-off for these calls is given here.

Tests used:
HeLa [1] = assay: Cytotoxicity against human HeLa cells assessed as reduction in cell viability at 100 uM incubated for 2 hrs under dark condition by MTT assay; format: functional, cell-based
Outline: (§1)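 HeLa or U87-MG cells seeded at 5000/well in DMEM with 10% FBS and 1% penicillin-streptomycin, grown 24 h. Compound added at 0–200 μM final (0.5% DMSO) for 1 h at 37 °C in the dark. Then 1 h dark or 550 nm pulsed LED (4 mW/cm2, 1 min on/1 min off; 7.2 J cm–2). Medium refreshed, 48 h incubation, MTT read-out. IC50 from sigmoidal dose–response curves, n = 3.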

[2] = Photoactivation of the compound in PBS/ACN irradiation with visible light at 530 nm 150 mW cm2 incubated for 2 hrs by RP-HPLC analysis; parameters: dose or concentration left out as unconfirmed; details: buffer
Outline: (§2)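 Caged compound (20 μM) with 4-dimethylaminopyridine internal standard (20 μM) in PBS/ACN 8:2 at 37 °C. First held 2 h in the dark for stability, then irradiated with a 470–750 nm LED centred at 530 nm while stirred. Release followed by RP-HPLC with formic acid/water–ACN gradients.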

[3] = Drug localization in […] of human HeLa cells at 1 uM incubated for 30 mins by Lysotracker green dye based confocal scanning microscopic analysis; format: ADME, subcellular; details: 0.5 h
Outline: (§3)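 HeLa cells incubated with compound (1 μM) for 30 min at 37 °C in nonsupplemented DMEM. LysoTracker Green FM added for the last 5 min and WGA Alexa Fluor 633 for the last 20 min. Cells washed with DPBS and imaged live by confocal at 37 °C: compound excited at 561 nm (570–670 nm), LTG at 488 nm, WGA at 633 nm. Pearson's coefficient from 5 stacks, about 25 cells each.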

[4] = Photophysical property of the compound assessed as fluorescence quantum yield; format: physicochemical
Outline: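 Fluorescence quantum yield by the comparative method against cresyl violet in ethanol (ΦF 0.54). Optically matched solutions with absorbance below 0.1 at 540 nm excitation. Calculated from integrated emission, absorbance and refractive indexes.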

[5] = Induction of ROS generation in PBS buffer assessed as increase in singlet oxygen by measuring increase in SOSG fluorescence intensity at 10 uM irradiated with green light 505 nm 100 mW/cm2 for 15 mins by SOSG probe based analysis; format: functional
Outline: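 Cell-free fluorogenic probe test. Compound (10 μM) in PBS with 2% DMSO plus SOSG (5 μM, singlet oxygen) or DHR123 (10 μM, superoxide), irradiated with green LED light (505 ± 35 nm, 100 mW cm–2), with the rise in probe fluorescence followed. Positive references were Rose Bengal (SOSG) and methylene blue (DHR123). Scavenger controls used sodium azide-saturated PBS (singlet oxygen) or tiron-saturated PBS (superoxide).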

[6] = Induction of singlet oxygen quantum yield under irradiation with green light 505 nm 100 mW/cm2 by; format: functional
Outline: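 Singlet oxygen quantum yield measured in air-saturated DCM (bubbled 15 min). DPBF trap at ~1.0 absorbance (50 μM); compound absorbance set to 0.06 at 505 nm. Irradiated with LED at 505 ± 35 nm, 100 mW cm–2.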

[7] = Drug localization in Endosome of human HeLa cells at 1 uM incubated for 30 mins by wheat germ agglutinin alexa fluor 633 probe based analysis; format: ADME, subcellular; details: 0.5 h; outline: as §3
[8] = Drug localization in lysosome of human HeLa cells at 1 uM incubated for 30 mins by Lysotracker green dye based analysis; format: ADME, subcellular; details: 0.5 h; outline: as §3
HeLa [9] = assay: Photocytotoxicity in human HeLa cells assessed as reduction in cell viability irradiated with 550 nm 4 mW/cm^-2 green-yellow LED light for 1 hr and measured after 48 hrs in presence of 4-PBA by MTT assay; format: toxicity, cell-based; details: 49 h; outline: as §1
[10] = Photoactivation of the compound in PBS/ACN incubated for 2 hrs by RP-HPLC analysis; details: buffer; outline: as §2
HeLa [11] = assay: Photocytotoxicity in human HeLa cells assessed as reduction in cell viability irradiated with 550 nm 4 mW/cm^-2 green-yellow LED light for 1 hr and measured after 48 hrs in presence of CLB by MTT assay; format: toxicity, cell-based; details: 49 h; outline: as §1
[12] = Induction of ROS generation in PBS buffer assessed as increase in superoxide anion radical level by measuring increase in DHR123 fluorescence intensity at 10 uM irradiated with 505 nm 100 mW/cm2 green light for 15 mins by DHR123 probe based analysis
[13] = Drug localization in lysosome of human HeLa cells at 1 uM incubated for 30 mins by wheat germ agglutinin alexa fluor 633 probe based analysis; format: ADME, subcellular; details: 0.5 h; outline: as §3
[14] = Photochemical property of compound assessed as uncaging quantum yields; format: physicochemical
Outline: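 Uncaging quantum yields derived from photon flux (DAE actinometry) together with photolysis rate parameters. Photolysis run in PBS/ACN 8:2 at 37 °C under a 530 nm-centred LED.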

HeLa [15] = assay: Photocytotoxicity in human HeLa cells assessed as reduction in cell viability irradiated with 550 nm 4 mW/cm^-2 green-yellow LED light for 1 hr and measured after 48 hrs by MTT assay; format: toxicity, cell-based; details: 49 h; outline: as §1
[16] = Phototoxic index, ratio of IC50 for cytotoxicity against human HeLa cells assessed as reduction in cell viability incubated for 2 hrs under dark condition by MTT assay to IC50 for photocytotoxicity in human HeLa cells assessed as reduction in cell viability irradiated with 550 nm 4 mW/cm^-2 green-yellow […] and measured after 48 hrs by MTT assay; format: toxicity, cell-based; details: read-out: Ratio IC50
Outline: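 Phototoxic index is dark IC50 divided by light IC50, HeLa MTT assay. Cells had 1 h compound in the dark, then 1 h dark or 550 nm LED (4 mW/cm2 pulsed, 7.2 J cm–2), then 48 h after medium change.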

[17] = Drug uptake in human HeLa cells assessed as increase in fluorescence intensity at 1 uM incubated for 30 mins by DAPI staining based confocal microscopic analysis; format: ADME, cell-based; details: 0.5 h
Outline: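 HeLa cells seeded on glass-bottom dishes in DMEM with 10% FBS. After 24 h, incubated 30 min at 37 °C with compound (1 μM) in supplemented DMEM. Washed three times with DPBS, kept in phenol red-free low-glucose DMEM, imaged live by confocal with 561 nm excitation and 570–670 nm detection.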

U-87 MG [18] = assay: Cytotoxicity against human U-87 MG cells assessed as reduction in cell viability incubated for 2 hrs under dark condition by MTT assay; format: functional, cell-based, U-87MG ATCC; outline: as §1
[19] = Photocytotoxicity in human U-87 MG cells assessed as reduction in cell viability irradiated with 550 nm 4 mW/cm^-2 green-yellow LED light for […] and measured after 48 hrs by MTT assay; format: toxicity, cell-based, U-87MG ATCC; outline: as §1
[20] = Drug localization in lysosome of human HeLa cells at 1 uM incubated for 30 mins by Lysotracker green dye based confocal scanning microscopic analysis; format: ADME, subcellular; details: 0.5 h; outline: as §3
[21] = Drug localization in mitochondria of human HeLa cells at 1 uM incubated for 30 mins by Mito-tracker green dye based confocal scanning microscopic analysis; format: ADME; details: 0.5 h
Outline: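 Cells washed with DPBS and imaged live by confocal at 37 °C with 5% CO2: compound excited at 561 nm (detection 570–670 nm), MTG at 488 nm. Colocalization coefficients from 5 stacks of about 25 cells.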

U-87 MG [22] = assay: Cytotoxicity against human U-87 MG cells assessed as reduction in cell viability incubated for 2 hrs under dark condition by resazurin assay; format: functional, cell-based; details: U-87MG ATCC
[23] = Drug accumulation in human HeLa cells assessed as mitochondrial localization at 2 uM incubated for 30 mins by Hoechst 33342 staining based live cell confocal microscopic analysis; format: ADME; details: 0.5 h
Outline: (§4)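 Live HeLa cells (DMEM, 4.5 g/L glucose, 10% FBS, pen-strep) on glass-bottom dishes; 24 h after seeding, incubated 30 min at 37 °C with compound (1 or 2 μM) in DMEM + 10% FBS. Cells were washed three times with DPBS and imaged at 37 °C, 5% CO2 in phenol-red-free low-glucose DMEM. Excitation 561 nm, emission 570–670 nm. For co-staining, MitoTracker Green FM (0.1 μM) was co-incubated 30 min in nonsupplemented DMEM and excited at 488 nm.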

[24] = Drug accumulation in human HeLa cells assessed as mitochondrial localization at 1 uM incubated for 30 mins by Hoechst 33342 staining based live cell confocal microscopic analysis; format: ADME; details: 0.5 h; outline: as §4

SMILES: O=C(O)CCCc1ccccc1
IC50 (HeLa [1]): > 100 µM

SMILES: CCN(CC)c1ccc2c(c1)O/C(=C(/C#N)c1cc[n+](CCC[N+](C)(C)C)cc1)C=C2C(C)OC(=O)CCCc1ccc(N(CCCl)CCCl)cc1.[Cl-].[Cl-] (stereo not drawn)
Activity [2]: Active
Drug uptake [3]: Active
Activity [4]: 0.09
Activity [5]: Active
Activity [6]: < 0.01
Drug uptake [7]: Active
Drug uptake [8]: Active
Activity (HeLa [9]): Non-toxic
Activity [10]: Active
Activity (HeLa [11]): Non-toxic
Activity [12]: Active
Drug uptake [13]: Active
Activity [14]: 1.07e-05
IC50 (HeLa [1]): 41 µM
Activity (HeLa [15]): Non-toxic
selectivity ratio at 48 h [16]: 3.7
Drug uptake [17]: Active

SMILES: CCCCCC[n+]1ccc(/C(C#N)=C2/C=C(C(C)OC(=O)CCCc3ccc(N(CCCl)CCCl)cc3)c3ccc(N(CC)CC)cc3O2)cc1.[Cl-] (stereo not drawn)
IC50 (U-87 MG [18]): 6.72 µM
Activity [2]: Active
Activity [4]: 0.07
Activity [5]: Active
Activity [6]: < 0.01
IC50 at 48 h [19]: 120 nM
Drug uptake [20]: Active
Activity (HeLa [9]): Non-toxic
Activity [10]: Active
Drug uptake [21]: Active
Activity (HeLa [11]): Non-toxic
Activity [12]: Active
Activity (U-87 MG [22]): Active
Activity [14]: 1.3e-05
IC50 (HeLa [1]): 3.76 µM
Activity (HeLa [15]): Non-toxic
selectivity ratio at 48 h [16]: 40
Drug uptake [17]: Active

SMILES: CCCCCC[n+]1ccc(/C(C#N)=C2/C=C(C)c3ccc(N(CC)CC)cc3O2)cc1
Activity [5]: Active
Activity [12]: Active

Activity [4]: 0.26
Drug uptake [23]: Active
SMILES: CCCCCC[n+]1ccc(/C(C#N)=C2/C=C(C(C)O)c3ccc(N(CC)CC)cc3O2)cc1.[Cl-] (stereo not drawn)
Activity [5]: Active
Activity [12]: Active
IC50 (HeLa [1]): 27.2 µM
selectivity ratio at 48 h [16]: 40

Activity [2]: Active
Activity [4]: 0.23
Drug uptake [20]: Active
Drug uptake [24]: Active
Activity [10]: Active
Drug uptake [21]: Active
Activity [14]: 3.89e-05
Drug uptake [17]: Active
SMILES: CCCCCC[n+]1ccc(/C(C#N)=C2/C=C(C(C)OC(=O)CCCc3ccccc3)c3ccc(N(CC)CC)cc3O2)cc1.[Br-] (stereo not drawn)
Activity [5]: Active
Activity [6]: 0.05
Activity [12]: Active
IC50 (HeLa [1]): 3.54 µM
selectivity ratio at 48 h [16]: 131

SMILES: O=C(O)CCCc1ccc(N(CCCl)CCCl)cc1 [CHLORAMBUCIL]
IC50 (HeLa [1]): > 100 µM
